Source: PubChem (several laboratories)
MLLE-PAM2 inh – blocks PAM2 peptide binding to the PABP1 MLLE domain. AID 588489. GST-MLLE / FITC-PAM2 fluorescence polarization. 0.36% of 360,000 active. inhibition, % at 20 µM; in the data active = inhibition above about 35%, passing the limit was not always enough;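 also: plate controls were DMSO wells with GST-MLLE for no effect and wells lacking GST-MLLE protein for full effect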
SUMO HTRF inh – inhibitors of human SUMOylation (UBC9); P63279; HTRF SUMOylation assay, SAE1/SAE2 + UBC9, in vitro; inhibition, % at 35 µM; 0.36% of 290,000 active; AID 2006; in the data active = inhibition above about 50%, passing the limit was not always enough; inconclusive = no clear call, values can overlap the other calls
Target sequence (P63279 whole entry, looked up): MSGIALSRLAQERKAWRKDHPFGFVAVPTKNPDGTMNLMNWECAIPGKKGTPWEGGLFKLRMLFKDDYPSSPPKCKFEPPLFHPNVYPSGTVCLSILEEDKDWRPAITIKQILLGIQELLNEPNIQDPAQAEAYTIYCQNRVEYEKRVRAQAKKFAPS
eIF4E-4G inh – blocks eIF4E binding to eIF4G; inhibition, % at 21.7 µM; 0.37% of 220,000 active; TR-FRET eIF4E-eIF4GI(517-606) binding, 2 h; AID 782; P63073+Q04637;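 active = inhibition above about 30%, limit read from the data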;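 also: 0% = full FRET control wells and 100% = background wells lacking eIF4GI fragment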
HCV core dimer – blocks dimerization of HCV core protein; inhibition, % at 5 µM; AID 1899; 0.33% of 300,000 active; TR-FRET GST/Flag-core106 dimerization, 1536-well;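 active = inhibition above the mean of all tested compounds plus 3 SD, set per screening campaign, cut at about 45% in these data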
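Assay system: Tagged HCV core106 pair (GST and Flag) | Buffer or medium: KF-containing HEPES buffer, pH 7.45, DTT, CHAPS, BSA | Also added: Eu donor and XL665 acceptor anti-tag antibodies | Dosing: One concentration, 5 µM, in 0.5% DMSO | Timing: 4 h at 22.5 °C | Technique: TR-FRET 671 and 617 nm emission | Repeats: Singlicate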
PABP FP inh – blocks human PABP binding to poly(A) RNA | P11940 | fluorescence polarization | calls only at 35 µM | 1% of 290,000 active | AID 2014;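 also: calls also rest on retests at 20 µM and on dose response follow-up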
eIF4H FP inh – inhibitors of RNA binding by human eIF4H. Q15056. eIF4H fluorescence polarization binding assay. inhibition, % at 35 µM. 0.94% of 290,000 active. AID 2012;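 also: calls also rest on retests at 20 µM and on dose response follow-up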
Starred values were filed as active, the others as inactive; i = inactive; ? = inconclusive; / = no result given; + = active, no number. This is a sample that favours compounds with a hit; in the whole collection about 1.8% have one here. Unless noted, no rule for the calls is given here.

SMILES	MLLE-PAM2 inh	SUMO HTRF inh	eIF4E-4G inh	HCV core dimer	PABP FP inh	eIF4H FP inh
CC(=O)n1c2ccccc2c2c1c1ccccc1n2C	66.3*	21.7	-8.3	17.4	i	6.5
O=C(O)CCc1ccc(-c2cccs2)o1	30.9	12.7	-4.1	5.6	+	69.5*
Cc1ccc(NC(=O)c2ccc(N/N=C/c3cccc(O)c3)c([N+](=O)[O-])c2)cc1	-26.0	29.4	-1.9	35.5	i	-11.9
CC(CS(=O)(=O)c1cccc2cccnc12)N1CCCCC1 (stereo not drawn)	30.6	26.7	4.2	-0.5	+	53.1*
CCN(CC(=O)Nc1ccc(OC)cc1)C(=O)c1ccc2c(c1)NC(=O)CS2	-60.9	/	/	/	/	/
O=C(COC(=O)CNC(=O)c1ccccc1)NCCNC(=O)COC(=O)CNC(=O)c1ccccc1	-9.9	/	/	/	/	/
Cc1c(/C=C2\SC(=Nc3cccc(C(=O)O)c3)NC2=O)c2ccccc2n1C	-174.5	5.0	-0.2	-1.0	+	0.0
O=C(CSCc1cccc(Cl)c1)OCc1nc2ccsc2c(=O)[nH]1	7.0	/	/	-0.8	/	/
COc1ccc(/C=C/C(=O)N/C(=C\c2ccco2)C(=O)NCCc2nc3ccccc3[nH]2)cc1	-30.6	-7.8	0.6	8.3	i	-8.2
S=c1[nH]nc(COc2ccccc2)n1/N=C/C=C/c1ccccc1	-81.0	4.4	5.1	8.7	i	1.5
CC(=O)C1C(=O)CC(C)(O)C(C(C)=O)C1c1ccccc1 (stereo not drawn)	-4.8	10.0	-1.2	-1.5	i	1.1
COCCNC(=O)C1(C)CCN(C(=O)c2cccc(C)c2C)C1 (stereo not drawn)	-4.2	/	/	/	/	/
CCOC(=O)c1c(NC(=O)CSc2nnnn2-c2ccc(OC)cc2)sc(C)c1C	42.5*	-4.2	30.2*	6.7	i	0.9
CCCN=C1N/C(=C\c2ccco2)C(=O)N1c1ccccc1	-7.7	12.0	-5.0	-9.1	i	126.5
C=CCN1C(=NC(=O)COc2ccc(Cl)cc2)SC2CS(=O)(=O)CC21 (stereo not drawn)	8.3	20.4	/	0.0	i	-18.3
O=C(CN1CCN(c2ccccn2)CC1)Nc1ccc(Oc2ccccc2)cc1	4.0	-8.3	-0.4	4.2	i	+
COc1ccc(OC)c(NC(=O)CSC2=NCCS2)c1	39.6*	-20.8	-0.8	1.6	i	1.6
COC(=O)n1c(=S)oc2cc(Cl)ccc21	/	14.9	61.0*	-1.7	i	-9.0
CCN(CC)S(=O)(=O)c1cccc(-c2cn3cc(C)ccc3n2)c1	1.0	34.3	6.0	6.1	i	56.6*
Cc1c(Cl)cccc1NS(=O)(=O)c1ccc2c(c1)C1C=CCC1C(c1ccc(C(=O)O)cc1)N2 (stereo not drawn)	-10.6	96.6*	49.7*	18.1	i	88.3
O=C(CCN1C(=O)/C(=C/c2ccco2)SC1=S)Nc1ccc(O)cc1C(=O)O	11.2	49.2	/	/	+	100.6*
N#CC1=C(N)NC(=S)C(C(N)=O)C1c1ccc([N+](=O)[O-])cc1 (stereo not drawn)	38.6*	0.7	-7.7	0.5	i	7.7
CCOC(=O)c1cn2ccc(C)cc2n1	18.0	20.9	3.7	-3.5	i	-2.1
CC(C)c1ccc(CNC(=O)C(=O)Nc2nccs2)cc1	1.6	20.0	0.0	-7.7	i	2.7
S=c1[nH]nc(COc2ccccc2)n1/N=C/C=C/c1ccco1	-54.1	45.2	-1.7	2.6	+	81.4*
SMILES	MLLE-PAM2 inh	SUMO HTRF inh	eIF4E-4G inh	HCV core dimer	PABP FP inh	eIF4H FP inh
CCn1c(C)cc(C)c(C#N)c1=O	9.8	-4.1	0.9	-6.7	i	5.7
CCn1c(=S)[nH]c2scc(-c3cccs3)c2c1=O	-4.4	5.6	-5.9	/	i	12.4
c1ccc(-[n+]2nc(Nc3cccc4ccccc34)sc2-c2c3ccccc3cc3ccccc23)cc1	-24.6	/	/	60.3*	/	/
O=C(Nc1cccc2cccnc12)c1ccc(Br)o1	2.0	-4.6	2.0	-1.6	i	6.0
CCN1CSC(=S)N(Cc2ccc(OC)cc2)C1	39.8*	12.2	2.1	2.4	i	3.4
C/C(CC(=O)N1CCN(C=O)CC1)=N\NC(=O)c1ccc([N+](=O)[O-])cc1	0.9	-14.9	-0.7	-7.7	i	-10.0
CC(C)N1CC=C2C(C#N)=C(N)C(C#N)(C#N)[C@H](c3ccoc3)[C@H]2C1	/	56.2*	-1.1	-24.8	?	?
Cn1c(SCC(=O)Nc2ccc(C(N)=O)cc2)nnc1-c1cccs1	-0.7	15.7	/	-3.5	i	-1.5
Cc1n[nH]c(=O)nc1NCc1ccco1	8.8	-2.8	73.9*	-1.0	i	-7.9
NC(=O)CC(NC(=O)c1ccccc1)c1ccc(NCCc2cccc(F)c2)c([N+](=O)[O-])c1 (stereo not drawn)	4.8	12.2	95.8*	10.9	i	-13.4
Cc1ncc(CN2CCCC(C(=O)Nc3ccc(-c4ccco4)cc3)C2)n1C (stereo not drawn)	13.2	7.2	/	-2.9	i	-1.7
CCNS(=O)(=O)c1ccc(CCC(=O)N2CCCC2)cc1	-14.7	-11.6	/	-14.0	i	-9.5
CN(C)S(=O)(=O)c1cccc(-c2nn(-c3ccccc3)cc2/C=C2\SC(=S)NC2=O)c1	-82.4	/	17.1	52.5*	+	?
Cc1ccn2cc(CC(=O)O)nc2c1	17.5	5.9	8.1	0.9	+	?
Cc1ccccc1-n1sc2cc(F)ccc2c1=O	28.8	8.6	51.8*	-0.2	i	-15.8
O=C(NC1=C(Nc2ccc(Cl)cc2)C(=O)c2ccccc2C1=O)c1ccccc1	21.1	19.5	13.2	-8.3	i	1.1
S=c1[nH]nc(-c2n[nH]c3c2CCC3)n1/N=C/C=C/c1ccco1	-6.5	44.9	0.9	-5.3	+	90.0*
CCC(c1nnnn1Cc1ccc(F)cc1)N(CCCO)Cc1cc2cc3c(cc2[nH]c1=O)OCO3 (stereo not drawn)	45.3*	17.8	3.6	-2.8	i	9.7
Cc1nn(-c2ccccc2)c(C)c1NC(=O)COC(=O)/C=C/c1ccccc1	1.1	/	/	0.0	/	/
COc1ccc(-c2nc3ccc([N+](=O)[O-])cc3[nH]2)cc1	4.8	54.8*	14.9	-1.3	i	-3.9
